{"data": "Measurements of several laboratories", "Melanocortin receptor 5": "Melanocortin receptor 5 (Mus musculus, UniProt P41149)", "rep main protease": "Replicase polyprotein 1ab, main protease (rep, Severe acute respiratory syndrome-related coronavirus, UniProt P0C6X7)"}
{"SMILES": "Clc1cccc(N2CCNCC2)c1Cl", "target": "Muscarinic acetylcholine receptor M4 (CHRM4, Homo sapiens, UniProt P08173)", "test": "ligand displacement, radioligand", "conditions": "cell membranes", "quantity": "Ki", "value": "> 63.1 µM"}
{"SMILES": "CN1CCC(C(c2ccccc2)c2ccccc2)CC1", "target": "Histamine H1 receptor (HRH1, Homo sapiens, UniProt P35367)", "test": "cell-free assay, radioligand", "quantity": "Ki", "value": "0.0251 µM"}
{"SMILES": "C[C@@H]1NC(=O)[C@H](CCCN)NC(=O)[C@H](Cc2ccccc2)NC(=O)[C@H](Cc2ccccc2)NC(=O)[C@H](CCCNC(=N)N)NC(=O)[C@@H]2CCCN2C(=O)[C@H]2CCCN2C(=O)[C@H](Cc2ccccc2)NC1=O", "target": "Melanocortin receptor 5", "test": "reporter gene, agonist", "quantity": "EC50", "value": "> 100 µM"}
{"SMILES": "O=C(O)[C@H]1O[C@@H](Oc2cc3oc(-c4ccccc4)cc(=O)c3c(O)c2O)[C@H](O)[C@@H](O)[C@@H]1O", "target": "rep main protease", "test": "enzyme activity, inhibitor", "quantity": "IC50", "value": "101 µM"}
{"SMILES": "[Hg+2]", "target": "rep main protease", "test": "enzyme activity, inhibitor", "quantity": "Ki", "value": "0.5 µM"}
{"SMILES": "CN[C@]1(c2ccccc2Cl)CCCCC1=O", "target": "Ferritin light chain (FTL, Equus caballus, UniProt P02791)", "test": "cell-free assay, fluorescence", "quantity": "Kd", "value": "42 µM"}
{"SMILES": "O=C1c2c(O)cc(O)cc2O[C@H](c2cc(O)c(O)c(O)c2)[C@H]1O", "target": "rep main protease", "test": "enzyme activity, inhibitor", "quantity": "IC50", "value": "4.58 µM"}
{"SMILES": "C[C@@H]1NC(=O)[C@H](CC(N)=O)NC(=O)[C@H](Cc2ccccc2)NC(=O)[C@H](Cc2cccc3ccccc23)NC(=O)[C@H](CCCNC(=N)N)NC(=O)[C@@H]2CCCN2C(=O)[C@H]2CCCN2C(=O)[C@H](Cc2ccccc2)NC1=O", "target": "Melanocortin receptor 5", "test": "reporter gene, agonist", "quantity": "EC50", "value": "> 100 µM"}
{"SMILES": "COc1ccc(-c2nsc(NC(=O)[C@@H]3C[C@H]3C)c2C)cc1", "target": "Metabotropic glutamate receptor 1 (GRM1, Homo sapiens, UniProt Q13255)", "test": "calcium signal, antagonist", "quantity": "IC50", "value": "0.0089 µM"}
